# From ChEMBL document CHEMBL1149758, “N-[2-(5,5-dimethyl-1,3-dioxane-2-yl)ethyl]amino acids: their synthesis, anti-inflammatory evaluation and QSAR analysis” (Eur J Med Chem, 2008)
# Calls of active or inactive are those of the source. The rule behind the calls is not given here.
# Test system: Mus musculus
# Experiment: Antiinflammatory activity against xylene-induced ear edema in ICR mouse at 20 mg/kg, po
# Format: functional, organism-based
# Parameters: dose 20 mg/kg
# Outline: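 Mice dosed orally with compound suspended in CMC (2.0 mg/mL), vehicle group given CMC, aspirin in CMC as positive control; 30 min later 0.03 mL xylene applied to both surfaces of right ear, left ear untreated. After 2 h mice killed, 7 mm ear punches weighed; edema = right minus left section weight, expressed as % inhibition. n = 11; ANOVA, p < 0.05.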
row,SMILES,Activity
1,CC1(C)COC(CCN[C@@H](Cc2c[nH]cn2)C(=O)O)OC1,Active
2,CC1(C)COC(CCN[C@@H](CO)C(=O)O)OC1,Active
3,CC1(C)COC(CCNCC(=O)O)OC1,Active
4,C[C@@H](O)[C@H](NCCC1OCC(C)(C)CO1)C(=O)O,Active
5,CC1(C)COC(CCN[C@@H](Cc2ccccc2)C(=O)O)OC1,Active
6,CC[C@H](C)[C@H](NCCC1OCC(C)(C)CO1)C(=O)O,Active
7,CC(C)C[C@H](NCCC1OCC(C)(C)CO1)C(=O)O,Active
8,CC1(C)COC(CCN[C@@H](CC(=O)O)C(=O)O)OC1,Active
9,CC1(C)COC(CCN[C@@H](CC(N)=O)C(=O)O)OC1,Active
10,CC1(C)COC(CCN[C@@H](CCC(N)=O)C(=O)O)OC1,Active
11,CC(C)[C@H](NCCC1OCC(C)(C)CO1)C(=O)O,Active
12,CC1(C)COC(CCN[C@@H](CCCCN)C(=O)O)OC1,Active
13,C[C@H](NCCC1OCC(C)(C)CO1)C(=O)O,Active
14,CC1(C)COC(CCN[C@@H](CCC(=O)O)C(=O)O)OC1,Active
15,CC1(C)COC(CCN[C@@H](Cc2c[nH]c3ccccc23)C(=O)O)OC1,Active
16,CSCC[C@H](NCCC1OCC(C)(C)CO1)C(=O)O,Active
17,CC1(C)COC(CCN[C@@H](CCCNC(=N)N)C(=O)O)OC1,Active
18,CC1(C)COC(CCN2CCC[C@H]2C(=O)O)OC1,Active
19,CC1(C)COC(CCN[C@@H](Cc2ccc(O)cc2)C(=O)O)OC1,Active
